The results in this text go back to ChEMBL document CHEMBL4732164, “Structure-Based Design of Potent Selective Nanomolar Type-II Inhibitors of Glycogen Synthase Kinase-3β” (J Med Chem, 2021).

By IC50 is commonly meant the concentration that gives 50% inhibition.

Molecules are shown by their SMILES. Active and inactive are the calls of the source. The rule behind the calls is not given here. Where only a bound is given, the exact number is not on record here.

The species named for assay [1] is Homo sapiens. As to the kind of experiment: Inhibition of PKA (unknown origin) assessed as enzyme remaining activity at 5 uM relative to control.
Assay [2] addresses Protein kinase C gamma type (Homo sapiens) (UniProt P05129). As to the kind of experiment: Inhibition of PKCgamma (unknown origin) assessed as enzyme remaining activity at 5 uM relative to control.
Assay [3] addresses Cyclin-dependent kinase 5 (Homo sapiens) (UniProt Q00535). As to the kind of experiment: Inhibition of CDK5 (unknown origin) assessed as enzyme remaining activity at 5 uM relative to control.
Assay [4] deals with SH-SY5Y. The experiment in a line: Neuroprotective activity against OA-induced neuronal injury in human SH-SY5Y cells assessed as reduction in cell death at 0.1 to 10 uM pre-incubated for 1 hrs followed by OA addition measured after 24 hrs by MTT assay. Format: functional, cell-based. The settings on record: dose 0.1-10 µM. The method, boiled down: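 SH-SY5Y cells (DMEM, 10% FBS, 1% pen/strep, 37 °C, 5% CO2) seeded at 60,000/well and grown 48 h. Compound (0.1, 0.5, 1, 5, 10 μM) added 1 h before okadaic acid at 30 nM, then 24 h. Viability by MTT (0.5 mg/mL, ≥4 h), formazan in DMSO, A595, as % control. Mean ± SEM, three independent experiments.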
In general terms: Tetrazolium dyes change colour on reduction, which living cells bring about.

Assay [5] addresses RAC-alpha serine/threonine-protein kinase (Homo sapiens) (UniProt P31749). As to the kind of experiment: Inhibition of PKBalpha (unknown origin) assessed as enzyme remaining activity at 5 uM relative to control.
Assay [6] deals with Mitogen-activated protein kinase 3 (Homo sapiens) (UniProt P27361). The experiment in a line: Inhibition of ERK1 (unknown origin) assessed as enzyme remaining activity at 5 uM relative to control.
In assay [7] the target is Glycogen synthase kinase-3 alpha (Homo sapiens) (UniProt P49840). The experiment in a line: Inhibition of GSK3alpha (unknown origin) assessed as enzyme remaining activity at 5 uM relative to control.
Assay [8] has as its target Cyclin-dependent kinase 2 (Homo sapiens) (UniProt P24941). As to the kind of experiment: Inhibition of CDK2 (unknown origin) assessed as enzyme remaining activity at 5 uM relative to control.
Assay [9] concerns the target Protein kinase C alpha type (Homo sapiens) (UniProt P17252). The experiment in a line: Inhibition of PKCalpha (unknown origin) assessed as enzyme remaining activity at 5 uM relative to control.
Assay [10] deals with Cyclin-dependent kinase 9 (Homo sapiens) (UniProt P50750). As to the kind of experiment: Inhibition of CDK9 (unknown origin) assessed as enzyme remaining activity at 5 uM relative to control.
The target of assay [11] is Glycogen synthase kinase-3 beta (Homo sapiens, UniProt P49841). The experiment in a line: Inhibition of recombinant human GSK-3beta using phosphorylated polypeptide as substrate incubated for 30 mins in presence of ATP by kinase-glo luminescence assay. In short, it runs like this:
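Buffer is 50 mM HEPES pH 7.5, 1 mM EDTA, 1 mM EGTA, 15 mM magnesium acetate. Runs 30 min at 30 °C; luminescence read 10 min after reagent. Inhibition is relative to no-inhibitor maximal activity.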

In assay [12] the target is Mitogen-activated protein kinase 1 (Homo sapiens) (UniProt P28482). The experiment in a line: Inhibition of ERK2 (unknown origin) assessed as enzyme remaining activity at 5 uM relative to control.
The nature of assay [13]: Inhibition of Ustilago maydis GSK-3beta using Ser/Thr 6 peptide as substrate preincubated for 60 mins followed by ATP and substrate addition and measured after 45 mins by Z'lyte assay. Also on record: species or system Mycosarcoma maydis.

Chain of Cyclin-dependent kinase 5 (Homo sapiens) (Q00535 whole entry, looked up): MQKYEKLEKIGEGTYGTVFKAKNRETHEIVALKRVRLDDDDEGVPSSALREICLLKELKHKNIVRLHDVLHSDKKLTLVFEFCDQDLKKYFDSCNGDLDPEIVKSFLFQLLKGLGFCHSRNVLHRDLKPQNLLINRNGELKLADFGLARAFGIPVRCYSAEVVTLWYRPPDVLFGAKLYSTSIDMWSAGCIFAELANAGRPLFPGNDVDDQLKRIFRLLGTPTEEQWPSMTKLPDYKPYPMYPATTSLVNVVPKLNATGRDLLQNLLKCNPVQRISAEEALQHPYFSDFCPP
Chain of Glycogen synthase kinase-3 alpha (Homo sapiens) (P49840 2-483 limits assumed): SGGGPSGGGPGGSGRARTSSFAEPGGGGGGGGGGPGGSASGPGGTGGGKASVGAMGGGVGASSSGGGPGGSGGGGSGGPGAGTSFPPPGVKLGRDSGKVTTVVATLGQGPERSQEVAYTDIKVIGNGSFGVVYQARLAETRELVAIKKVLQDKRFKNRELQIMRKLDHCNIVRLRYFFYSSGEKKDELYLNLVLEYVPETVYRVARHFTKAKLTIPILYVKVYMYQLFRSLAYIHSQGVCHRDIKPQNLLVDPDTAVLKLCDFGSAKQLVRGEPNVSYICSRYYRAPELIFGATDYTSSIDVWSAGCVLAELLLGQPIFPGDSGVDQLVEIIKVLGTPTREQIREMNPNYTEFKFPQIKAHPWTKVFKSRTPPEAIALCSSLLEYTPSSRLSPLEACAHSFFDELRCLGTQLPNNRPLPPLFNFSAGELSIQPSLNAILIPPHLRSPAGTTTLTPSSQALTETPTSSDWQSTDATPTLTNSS
Chain of Mitogen-activated protein kinase 3 (Homo sapiens) (P27361 whole entry): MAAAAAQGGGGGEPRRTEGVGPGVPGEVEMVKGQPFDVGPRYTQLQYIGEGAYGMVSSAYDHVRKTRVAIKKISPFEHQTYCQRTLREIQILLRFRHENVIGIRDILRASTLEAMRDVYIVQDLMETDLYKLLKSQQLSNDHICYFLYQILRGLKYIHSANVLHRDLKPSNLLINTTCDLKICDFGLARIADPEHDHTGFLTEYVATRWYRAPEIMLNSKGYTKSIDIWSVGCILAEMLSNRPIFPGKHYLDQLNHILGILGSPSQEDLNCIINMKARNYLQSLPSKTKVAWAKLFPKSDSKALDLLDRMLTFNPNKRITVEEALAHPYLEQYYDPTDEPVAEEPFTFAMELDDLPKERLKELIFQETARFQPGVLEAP
Chain of Mitogen-activated protein kinase 1 (Homo sapiens) (P28482 whole entry): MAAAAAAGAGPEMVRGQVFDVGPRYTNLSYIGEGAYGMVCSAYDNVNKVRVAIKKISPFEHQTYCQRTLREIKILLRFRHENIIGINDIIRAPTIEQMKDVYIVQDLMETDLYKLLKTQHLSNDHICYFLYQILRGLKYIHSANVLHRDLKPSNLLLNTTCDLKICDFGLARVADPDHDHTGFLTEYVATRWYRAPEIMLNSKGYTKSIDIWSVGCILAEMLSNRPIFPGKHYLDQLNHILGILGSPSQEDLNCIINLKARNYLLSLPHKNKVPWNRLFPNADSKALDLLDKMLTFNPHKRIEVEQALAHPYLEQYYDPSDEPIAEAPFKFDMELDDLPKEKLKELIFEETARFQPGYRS
Chain of RAC-alpha serine/threonine-protein kinase (Homo sapiens) (P31749 whole entry): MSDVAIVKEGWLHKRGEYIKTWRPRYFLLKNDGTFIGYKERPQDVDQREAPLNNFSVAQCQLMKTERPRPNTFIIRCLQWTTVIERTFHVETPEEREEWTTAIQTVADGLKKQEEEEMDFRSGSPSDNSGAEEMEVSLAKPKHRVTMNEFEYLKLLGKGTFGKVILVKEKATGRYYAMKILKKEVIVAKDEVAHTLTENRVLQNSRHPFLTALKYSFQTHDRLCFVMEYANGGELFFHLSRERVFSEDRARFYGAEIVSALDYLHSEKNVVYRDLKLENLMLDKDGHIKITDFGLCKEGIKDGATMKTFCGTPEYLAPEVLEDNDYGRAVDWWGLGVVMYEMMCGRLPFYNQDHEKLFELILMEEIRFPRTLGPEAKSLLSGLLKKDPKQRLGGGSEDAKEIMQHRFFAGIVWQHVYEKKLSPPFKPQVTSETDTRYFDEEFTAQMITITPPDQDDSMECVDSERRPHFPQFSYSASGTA
Chain of Cyclin-dependent kinase 9 (Homo sapiens) (P50750 whole entry): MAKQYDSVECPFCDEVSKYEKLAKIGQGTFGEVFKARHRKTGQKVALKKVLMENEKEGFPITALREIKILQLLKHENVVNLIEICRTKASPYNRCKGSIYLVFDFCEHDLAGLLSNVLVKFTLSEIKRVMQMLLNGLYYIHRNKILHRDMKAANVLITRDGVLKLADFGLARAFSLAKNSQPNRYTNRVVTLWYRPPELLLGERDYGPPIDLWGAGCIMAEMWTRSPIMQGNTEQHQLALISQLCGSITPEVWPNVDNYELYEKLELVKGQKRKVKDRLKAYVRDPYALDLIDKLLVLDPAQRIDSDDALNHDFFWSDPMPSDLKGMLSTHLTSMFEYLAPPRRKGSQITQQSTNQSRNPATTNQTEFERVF
Chain of Glycogen synthase kinase-3 beta (P49841 whole entry): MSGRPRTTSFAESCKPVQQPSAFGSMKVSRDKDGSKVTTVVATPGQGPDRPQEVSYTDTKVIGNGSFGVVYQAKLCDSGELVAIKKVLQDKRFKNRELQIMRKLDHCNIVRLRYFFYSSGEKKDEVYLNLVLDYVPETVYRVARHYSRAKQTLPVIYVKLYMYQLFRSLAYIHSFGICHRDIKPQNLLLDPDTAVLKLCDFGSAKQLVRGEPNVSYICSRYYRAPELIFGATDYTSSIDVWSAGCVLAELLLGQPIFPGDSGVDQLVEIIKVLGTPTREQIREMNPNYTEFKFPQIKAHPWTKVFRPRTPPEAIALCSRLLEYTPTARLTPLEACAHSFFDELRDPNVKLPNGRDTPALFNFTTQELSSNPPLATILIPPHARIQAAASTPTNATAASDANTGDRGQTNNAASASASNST

Regarding `COc1ccc(-c2ccnc(N[C@H]3CO[C@H]4[C@@H]3OC[C@@H]4NC(=O)Nc3ccc(C(C)=O)cc3)n2)cc1`, the Activity in assay [1], in assay [2], in [3], in [5], in assay [6] and in assay [7] was > 50% each time. The Activity in assay [8] is > 50%; in assay [9], > 50%; in assay [10] it was 33.8%; in [12] it was > 50%. Further, the outcome in assay [4] was Active. Further, in [11], the IC50 came to 412 nM.

For the compound `CC(C)(C)c1cc(NC(=O)Nc2ccc(OCCN3CCOCC3)c3ccccc23)n(-c2cccc(N)c2)n1`, inhibition in [13] was half-maximal at 1100 nM (IC50).

Consider `CNC(=O)c1cc(Oc2ccc(NC(=O)Nc3ccc(Cl)c(C(F)(F)F)c3)cc2)ccn1` [SORAFENIB], for which 710 nM corresponded to half-maximal inhibition in assay [13] (IC50).

Regarding `O=C(O)CCCNC(=O)c1cc(Oc2ccc(NC(=O)Nc3ccc(Cl)c(C(F)(F)F)c3)cc2)ccn1`, in [13], 154 nM corresponded to half-maximal inhibition (IC50).

`Cc1ccc(-n2nc(C(C)(C)C)cc2NC(=O)Nc2ccc(OCCN3CCOCC3)c3ccccc23)cc1` [DORAMAPIMOD]: the IC50 in [13] turned out to be 1060 nM.

Consider `CC(C)(C)c1cc(NC(=O)Nc2ccc(Cl)cc2)n(-c2cccc(N)c2)n1`, for which it took 7800 nM to reach half-maximal inhibition in assay [13] (IC50).

In [13], `Cc1ccc(-n2nc(C(C)(C)C)cc2NC(=O)Nc2ccc(OCCN3CCOCC3)cc2)cc1` displayed an IC50 of 10300 nM.
